Experiments:
KOR [1] = conditions: cited from earlier work
MOR = conditions: read-out: MOR Ki; cited from earlier work
KOR [2] = biological target: KOR (Mus musculus, UniProt P33534); experiment: Competitive radioligand binding assay, KOR; parameters: species or system mice; conditions: for Selectivity δ/κ: Ki ratio DOR/KOR; for Selectivity μ/κ: Ki ratio MOR/KOR
How it was run: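 Competition binding on membranes (30 μg protein) from CHO cells expressing mouse KOR or MOR, or human DOR. [3H]diprenorphine labels KOR and DOR, and [3H]naloxone labels MOR. Varied test compound in TME buffer (50 mM Tris, 3 mM MgCl2, 0.2 mM EGTA, pH 7.4), 1.5 h, 30 °C, then filtration. Nonspecific binding: 5 μM U50,488 (KOR), DAMGO (MOR), SNC80 (DOR). IC50 by nonlinear regression, converted to Ki by Cheng-Prusoff; selectivity as Ki ratios.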

human KOR = human KOR (Homo sapiens, UniProt P41145); experiment: [35S]-GTPγS functional assay, KOR-expressed CHO cell membranes; assay type: biochemical; conditions: for EC50: read-out: KOR [35S]-GTPγS binding EC50, mean ± SEM, at least three experiments; for KOR [35S]-GTPγS binding % Emax of U50,488H: relative to full agonist U50,488H (5 μM)
How it was run: (§1)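 CHO membranes (10 μg protein) incubated 1 h at 30 °C with varied test compound, GDP (15 μM) and 80 pM [35S]GTPγS; nonspecific binding with 10 μM unlabelled GTPγS. Full agonist at 5 μM for the maximal response: U50,488H (KOR), DAMGO (MOR), DPDPE (DOR). Emax is net-stimulated binding as % of that full-agonist stimulation. Mean ± SEM of at least three experiments.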

rat MOR = rat MOR (Rattus norvegicus, UniProt P33535); experiment: [35S]-GTPγS functional assay, MOR-expressed CHO cell membranes; assay type: biochemical; conditions: for EC50: read-out: MOR [35S]-GTPγS binding EC50, mean ± SEM, at least three experiments; for MOR [35S]-GTPγS binding % Emax of DAMGO: relative to full agonist DAMGO (5 μM)
How it was run: as §1

mouse DOR = mouse DOR (Mus musculus, UniProt P32300); experiment: [35S]-GTPγS functional assay, DOR-expressed CHO cell membranes; assay type: biochemical; conditions: for EC50: read-out: DOR [35S]-GTPγS binding EC50, mean ± SEM, at least three experiments; for DOR [35S]-GTPγS binding % Emax of DPDPE: relative to full agonist DPDPE (5 μM)
How it was run: as §1

SMILES | μ/κ Ki ratio (KOR [1]) | Ki (KOR [1]; read-out: KOR Ki) | Ki (MOR) | Selectivity δ/κ (KOR [2]) | Selectivity μ/κ (KOR [2]) | EC50 (human KOR) | KOR [35S]-GTPγS binding % Emax of U50,488H (human KOR) | EC50 (rat MOR) | MOR [35S]-GTPγS binding % Emax of DAMGO (rat MOR) | EC50 (mouse DOR) | DOR [35S]-GTPγS binding % Emax of DPDPE (mouse DOR)
CN(C(=O)/C=C/c1ccoc1)[C@@H]1CC[C@@]2(O)[C@H]3Cc4cccc5c4[C@@]2(CCN3CC2CC2)[C@H]1O5 [CT-18] | 355 | 0.0015 µM | 0.533 µM | – | – | – | – | – | – | – | –
Cl.O=C(N[C@@H]1CC[C@@]2(O)[C@H]3Cc4cccc5c4[C@@]2(CCN3CC2CC2)[C@H]1O5)c1ccnc(Cl)c1 [Compound 6a, 17-Cyclopropylmethyl-4,5α-epoxy-14β-hydroxy-6β-{[4′-(2′-chloropyridyl)]carboxamido}morphinan hydrochloride] | – | – | – | 203 | 1.8 | – | – | – | – | – | –
O=C(N[C@@H]1CC[C@@]2(O)[C@H]3Cc4cccc5c4[C@@]2(CCN3CC2CC2)[C@H]1O5)c1ccnc(Br)c1 [Compound 6b, 17-Cyclopropylmethyl-4,5α-epoxy-14β-hydroxy-6β-{[4′-(2′-bromopyridyl)]carboxamido}morphinan] | – | – | – | 280 | 3.3 | 0.0819 ± 0.00909 µM | 99.27 ± 2.79% | 0.291 ± 0.042 µM | 33.62 ± 3.92% | 2.68 ± 0.689 µM | 145.10 ± 12.31%
N#Cc1cc(C(=O)N[C@@H]2CC[C@@]3(O)[C@H]4Cc5cccc6c5[C@@]3(CCN4CC3CC3)[C@H]2O6)ccn1 [Compound 6c, 17-Cyclopropylmethyl-4,5α-epoxy-14β-hydroxy-6β-{[4′-(2′-cyanopyridyl)]carboxamido}morphinan] | – | – | – | 551 | 9.5 | 0.092 ± 0.00847 µM | 100.20 ± 2.37% | 0.338 ± 0.0311 µM | 26.48 ± 3.73% | 1.85 ± 0.152 µM | 113.90 ± 3.10%
Cc1cc(C(=O)N[C@@H]2CC[C@@]3(O)[C@H]4Cc5cccc6c5[C@@]3(CCN4CC3CC3)[C@H]2O6)ccn1 [Compound 6d, 17-Cyclopropylmethyl-4,5α-epoxy-14β-hydroxy-6β-{[4′-(2′-methylpyridyl)]carboxamido}morphinan] | – | – | – | 38.0 | 0.41 | – | – | – | – | – | –
COc1cc(C(=O)N[C@@H]2CC[C@@]3(O)[C@H]4Cc5cccc6c5[C@@]3(CCN4CC3CC3)[C@H]2O6)ccn1 [Compound 6e, 17-Cyclopropylmethyl-4,5α-epoxy-14β-hydroxy-6β-{[4′-(2′-methoxypyridyl)]carboxamido}morphinan] | – | – | – | 67.9 | 0.53 | – | – | – | – | – | –
